Assay [1] in a line: Inhibition of lipopolysaccharide-induced mouse B cell proliferation assessed as [3H]TdR incorporation at 0.1 uM.
Assay [2] in a line: Inhibition of lipopolysaccharide-induced mouse B cell proliferation assessed as [3H]TdR incorporation at 100 uM.
Assay [3] is described as follows: Inhibition of concanavalin A-induced mouse T cell proliferation assessed as [3H]TdR incorporation at 100 uM. Type of assay: functional. In short, it runs like this:
(§1)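 Mouse spleen cells (4 × 10^6/well) were stimulated with ConA at 5 µg/mL alongside compound at 1 × 10^-7 to 1 × 10^-4 M, then cultured for 48 h at 37 °C in 5% CO2. [3H]TdR (0.25 µCi/well) was added for the final 6 h, and uptake was read by liquid scintillation counting. Counts are means ± SD from three independent experiments, compared with controls by Student t-test.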

Assay [4] in a line: Inhibition of lipopolysaccharide-induced mouse B cell proliferation assessed as [3H]TdR incorporation at 1 uM.
A short description of assay [5]: Inhibition of concanavalin A-induced mouse T cell proliferation assessed as [3H]TdR incorporation at 0.1 uM. Type of assay: functional. The method in brief: as §1
A short description of assay [6]: Inhibition of concanavalin A-induced mouse T cell proliferation assessed as [3H]TdR incorporation at 10 uM. Type of assay: functional. In short, it runs like this: as §1
A short description of assay [7]: Inhibition of lipopolysaccharide-induced mouse B cell proliferation assessed as [3H]TdR incorporation at 10 uM.
Assay [8] can be described thus: Inhibition of concanavalin A-induced mouse T cell proliferation assessed as [3H]TdR incorporation at 1 uM. The format is functional. In short, it runs like this: as §1

Regarding `C=C1C[C@H](O)C[C@]2(C)CC[C@@](O)(C(=C)CO)C[C@@H]12`, the Activity came out at 36100 cpm in assay [1]; 17200 cpm in assay [2]; 12100 cpm in assay [3]; 33600 cpm in assay [4]; 39800 cpm in assay [5]; 28300 cpm in assay [6]. Moreover, the Activity was determined as 30.8 cpm in assay [7] and 31500 cpm in assay [8].

Consider `C=C(C)C(=O)O[C@H]1CC(=C)[C@@H]2C[C@@H](O)C(=C)[C@@H]2[C@H]2OC(=O)[C@@H](C)[C@@H]21`, for which the Activity in assay [1] came to 34800 cpm; in assay [2], 80 cpm; in assay [3], 40 cpm; in assay [4], 31100 cpm; in assay [5] it was 33800 cpm; in assay [6] it was 30600 cpm. Moreover, the Activity in assay [7] was determined as 20600 cpm; in assay [8] it was 36100 cpm.

Take `C=C(CO)C(=O)O[C@H]1CC(=C)[C@@H]2C[C@@H](O)C(=C)[C@@H]2[C@H]2OC(=O)[C@@H](C)[C@@H]21`: the Activity in assay [1] stood at 24300 cpm; in assay [2] it was 30 cpm; in assay [3] it was 30 cpm; in assay [4] it was 29800 cpm; in assay [5] it was 46300 cpm; in assay [6] it was 13400 cpm. Further, the Activity is 34900 cpm in assay [7] and 43800 cpm in assay [8].

(Values after ChEMBL document CHEMBL1158766, “Sesquiterpenoids from Saussurea laniceps” (2005).)
